For test [1], the system named is U2OS. As to the kind of experiment: Growth inhibition of ENL-independent human U2OS cells at 50 uM incubated for 3 days by CellTiter-Glo luminescent cell viability assay relative to control. As to conditions: time 3.0 day. Type of test: functional, cell-based. Put shortly:
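MOLM13 and MV4;11 were grown in RPMI-1640 + 10% FBS, U2OS in DMEM + 10% FBS. Treatment with DMSO or compound for 3 days. Viability read by CellTiter-Glo luminescence and expressed as % of DMSO-treated cells. Mean ± SEM, n = 3.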
A general note: Cellular ATP, detected with luciferase, serves as a proxy for viable cell number.

The target in test [2] is T1, Protein ENL (Homo sapiens) (UniProt Q03111).
T1 sequence (whole entry): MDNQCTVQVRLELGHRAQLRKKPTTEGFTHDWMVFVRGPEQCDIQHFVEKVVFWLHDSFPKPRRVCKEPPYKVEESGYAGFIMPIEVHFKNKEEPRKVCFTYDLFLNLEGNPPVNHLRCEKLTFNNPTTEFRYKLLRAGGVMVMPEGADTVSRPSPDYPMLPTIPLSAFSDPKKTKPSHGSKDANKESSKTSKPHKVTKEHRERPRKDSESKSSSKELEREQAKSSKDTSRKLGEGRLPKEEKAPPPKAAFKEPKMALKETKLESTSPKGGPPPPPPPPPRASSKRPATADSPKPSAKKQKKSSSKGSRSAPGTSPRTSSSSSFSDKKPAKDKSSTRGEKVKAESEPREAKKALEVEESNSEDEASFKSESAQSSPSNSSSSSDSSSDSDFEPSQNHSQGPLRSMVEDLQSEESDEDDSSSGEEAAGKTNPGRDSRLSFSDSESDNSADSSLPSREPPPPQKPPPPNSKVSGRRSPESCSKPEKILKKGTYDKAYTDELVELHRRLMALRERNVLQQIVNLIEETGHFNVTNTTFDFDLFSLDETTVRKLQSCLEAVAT
Description: Stabilization of ENL in human MOLM13 cells assessed as inhibition of high temperature-induced ENL protein degradation at 20 uM incubated for 5 hrs by cellular thermal shift assay. Type of test: cell-based. As to conditions: MOLM-13. Put shortly:
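Cells (MOLM13, MV4;11 or HeLa) were treated with 20 μM compound or DMSO for 5 h, washed with PBS and resuspended in PBS with protease inhibitors, about 3 million cells per aliquot. Aliquots were heated 3 min at the indicated temperatures, then held 2 min at room temperature. Lysis was by NP40/glycerol/DTT buffer and three freeze-thaw cycles, followed by a 13,000 rpm spin at 4 °C. Soluble ENL, GAS41 or AF9 in supernatants was measured by western blot with β-actin loading control.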

Test [3] concerns the target YEATS domain-containing protein 4 (GAS41) (Homo sapiens) (UniProt O95619). Description: Stabilization of GAS41 in human MOLM13 cells assessed as inhibition of high temperature-induced GAS41 protein degradation at 20 uM incubated for 5 hrs by cellular thermal shift assay. As to conditions: MOLM-13.
Test [4] concerns the target T2, Protein ENL (Homo sapiens, UniProt Q03111).
T2 sequence (Q03111 whole entry): T1 sequence (whole entry)
Description: Inhibition of human His-ENL YEATS domain and biotinylated H3K9ac peptide interaction by AlphaScreen assay.

This note sets out measurements from ChEMBL document CHEMBL4808215, “Discovery of Selective Small-Molecule Inhibitors for the ENL YEATS Domain” (J Med Chem, 2021).

Active and inactive are the calls of the source. No cut-off for these calls is given here.

By IC50 is commonly meant the concentration that gives 50% inhibition. Low readings indicate greater potency in that assay, high ones weaker potency in that assay.

YEATS domain-containing protein 4 (GAS41) (Homo sapiens), sequence (O95619 whole entry, looked up, the tested form may be a part): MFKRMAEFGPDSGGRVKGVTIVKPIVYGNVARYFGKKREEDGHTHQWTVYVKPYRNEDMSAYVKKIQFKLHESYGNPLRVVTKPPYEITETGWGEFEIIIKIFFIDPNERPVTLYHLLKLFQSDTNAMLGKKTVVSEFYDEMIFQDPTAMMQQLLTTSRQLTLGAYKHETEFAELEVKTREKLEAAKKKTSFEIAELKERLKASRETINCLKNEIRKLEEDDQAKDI

For `CN(C)Cc1ccc(CNC(=O)c2ccc3nncn3c2)cc1`, the “growth inhibition (GI)” value in test [1] was “inactive”. Moreover, the outcome in test [2] was Active. Besides, the outcome in test [3] was inactive. Besides, in test [4], the midpoint of inhibition, the IC50, lay at 621 nM.
